What was measured:
[1] = Drug uptake in human A549 cells assessed as increase in intracellular boron atoms at 30 uM measured after 24 hrs by ICP-MS analysis; assay type: ADME, cell-based; details: a549, 24 h
How it was run: (§1)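 Cells seeded at 5 × 10^5/well and grown overnight at 37 °C, 5% CO2, normoxic. A549 in DMEM/10% FBS; HeLa S3 in MEM/10% FBS. Exposed to 30 μM compound for 24 h. Cells washed with PBS ×3 and digested in 60% HNO3 for 24 h at room temperature, then diluted, centrifuged and filtered. Total boron (10B+11B) measured by ICP-MS and normalized per cell from hemocytometer counts of a parallel well. Mean ± SD of triplicates.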

[2] = Drug uptake in human A549 cells assessed as increase in intracellular boron concentration measured per cell at 30 uM measured after 24 hrs by ICP-MS analysis; assay type: ADME, cell-based; details: a549, 24 h; how it was run: as §1
Calf thymus DNA [3] = test: Binding affinity to calf thymus DNA assessed as stabilization by measuring change in melting temperature at ratio of 5 by UV/vis spectrophotometric; assay type: nucleic-acid assay; details: Bos taurus
Calf thymus DNA [4] = test: Binding affinity to calf thymus DNA assessed as stabilization by measuring change in melting temperature at ratio of 1 by UV/vis spectrophotometric; assay type: nucleic-acid assay; details: Bos taurus
[5] = Drug uptake in human HeLa S3 cells assessed as increase in intracellular boron concentration measured per cell at 30 uM measured after 24 hrs by ICP-MS analysis; assay type: ADME, cell-based; details: hela s3, 24 h; how it was run: as §1
Calf thymus DNA [6] = test: Binding affinity to calf thymus DNA assessed as stabilization by measuring change in melting temperature at ratio of 0.1 by UV/vis spectrophotometric; assay type: nucleic-acid assay; details: Bos taurus
Calf thymus DNA [7] = test: Binding affinity to calf thymus DNA assessed as stabilization by measuring change in melting temperature at ratio of 0.2 by UV/vis spectrophotometric; assay type: nucleic-acid assay; details: Bos taurus

| Drug uptake [1] | Drug uptake [2] | ΔTm (Calf thymus DNA [3]) | ΔTm (Calf thymus DNA [4]) | Structure (SMILES) | other results |
| --- | --- | --- | --- | --- | --- |
| Active | Active | – | – | c1cc(CN2CCNCCNCC2)cc(B2OC3(CCCCC3)C3(CCCCC3)O2)c1 | – |
| – | Active | 8 °C | 3 °C | c1cc(B2OC3(CCCCC3)C3(CCCCC3)O2)ccc1CN1CCNCCNCCNCCNCC1 | Drug uptake [5]: > 2.5 fmol |
| – | Active | 6 °C | 1 °C | c1cc(CN2CCNCCNCCNCC2)cc(B2OC3(CCCCC3)C3(CCCCC3)O2)c1 | – |
| Active | – | – | – | c1cc(B2OC3(CCCCC3)C3(CCCCC3)O2)ccc1CN1CCNCCNCC1 | – |
| – | – | – | – | NCCCCNCCCN | ΔTm (Calf thymus DNA [6]): 7 °C; ΔTm (Calf thymus DNA [7]): 12 °C |

Source: ChEMBL document CHEMBL5214904, “Design, Synthesis, and Biological Evaluation of Boron-Containing Macrocyclic Polyamines and Their Zinc(II) Complexes for Boron Neutron Capture Therapy” (J Med Chem, 2021)
